Experimental data reported in ChEMBL document CHEMBL1140927, “Discovery of N-(3-fluorophenyl)-1-[(4-([(3S)-3-methyl-1-piperazinyl]methyl)phenyl)acetyl]-4-piperidinamine (GSK962040), the first small molecule motilin receptor agonist clinical candidate” (J Med Chem, 2009).

How the values were obtained:
[1] = target: T1, Motilin receptor (Homo sapiens, UniProt O43193); test: Intrinsic activity at human recombinant motilin receptor expressed in CHO cells relative to motilin; format: cell-based
Method in brief: (§1)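 CHO-K1 cells stably transfected with human motilin receptor, grown in DMEM/HamF-12 with 10% FBS, 2 mM GlutaMAX, 1 mg/mL Geneticin; seeded 10 000 cells/well, 24 h. Loaded with Fluo 4 (2.5 µM) in Tyrodes with probenecid, 1 h at 37.5 °C. Compound top final 12 µM, 1-in-4 dilutions; fluorescence read over 1 min; max change over baseline, four-parameter logistic fit; intrinsic activity = curve maximum relative to motilin maximum.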

[2] = tested on: Stomach; test: Potentiation of electric field stimulated-rabbit gastric antrum contraction at 3 uM; format: functional, Oryctolagus cuniculus
Method in brief: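 Isolated rabbit gastric antrum; cholinergic contractions evoked by electrical field stimulation, compound response expressed as % potentiation of EFS-evoked contraction, n = 4-8.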

[3] = tested on: Stomach; test: Potentiation of electric field stimulated-rabbit gastric antrum contraction at 1 uM; format: functional, Oryctolagus cuniculus
Method in brief: (§2)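 Isolated native rabbit gastric antrum tissue. Cholinergic contractions are evoked by electrical field stimulation (EFS), and compound is added at the stated concentration. The read-out is % potentiation of EFS-evoked contractions, n = 4-8.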

[4] = tested on: Stomach; test: Potentiation of electric field stimulated-rabbit gastric antrum contraction at 0.3 uM; format: functional, Oryctolagus cuniculus; method in brief: as §2
[5] = tested on: Stomach; test: Potentiation of electric field stimulated-rabbit gastric antrum contraction at 0.1 uM; format: functional, Oryctolagus cuniculus; method in brief: as §2
[6] = Half life in rabbit gastric antrum native tissue at 3 uM; format: ADME, tissue-based, Oryctolagus cuniculus, Stomach
[7] = target: T2, Cytochrome P450 3A4 (Homo sapiens, UniProt P08684); test: Inhibition of human CYP3A4 expressed in Escherichia coli using diethoxyfluorescein substrate measured in 0 to 5 mins by time dependent inhibition assay; format: ADME
T2 sequence (P08684 whole entry): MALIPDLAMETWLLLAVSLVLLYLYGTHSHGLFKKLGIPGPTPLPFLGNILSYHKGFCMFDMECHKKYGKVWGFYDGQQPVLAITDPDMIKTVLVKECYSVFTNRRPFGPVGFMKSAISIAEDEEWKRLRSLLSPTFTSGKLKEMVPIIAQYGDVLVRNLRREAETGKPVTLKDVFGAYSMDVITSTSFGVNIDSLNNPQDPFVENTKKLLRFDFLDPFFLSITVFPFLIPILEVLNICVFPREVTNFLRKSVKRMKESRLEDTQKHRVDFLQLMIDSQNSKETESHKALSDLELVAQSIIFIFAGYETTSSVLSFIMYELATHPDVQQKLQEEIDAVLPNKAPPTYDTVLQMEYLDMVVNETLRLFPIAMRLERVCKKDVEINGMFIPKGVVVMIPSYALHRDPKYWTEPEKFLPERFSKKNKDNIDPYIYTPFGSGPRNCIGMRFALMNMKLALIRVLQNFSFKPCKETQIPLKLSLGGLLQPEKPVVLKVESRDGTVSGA

[8] = target: T2, Cytochrome P450 3A4; test: Inhibition of human CYP3A4 expressed in Escherichia coli using diethoxyfluorescein substrate measured in 25 to 30 mins by time dependent inhibition assay; format: ADME
[9] = target: T1, Motilin receptor; test: Agonist activity at human recombinant motilin receptor expressed in CHO cells assessed as increase in intracellular calcium by FLIPR assay; format: functional, cell-based; method in brief: as §1
[10] = target: T2, Cytochrome P450 3A4; test: Inhibition of human CYP3A4 expressed in Escherichia coli using diethoxyfluorescein substrate by time dependent inhibition assay; format: ADME
[11] = target: T2, Cytochrome P450 3A4; test: Inhibition of human CYP3A4 expressed in Escherichia coli using diethoxyfluorescein substrate assessed as decrease in enzyme activity by time dependent inhibition assay; format: ADME; design: unit not given here
[12] = target: T3, Cytochrome P450 1A2 (Homo sapiens, UniProt P05177); test: Inhibition of human CYP1A2; format: ADME
T3 sequence (P05177 whole entry): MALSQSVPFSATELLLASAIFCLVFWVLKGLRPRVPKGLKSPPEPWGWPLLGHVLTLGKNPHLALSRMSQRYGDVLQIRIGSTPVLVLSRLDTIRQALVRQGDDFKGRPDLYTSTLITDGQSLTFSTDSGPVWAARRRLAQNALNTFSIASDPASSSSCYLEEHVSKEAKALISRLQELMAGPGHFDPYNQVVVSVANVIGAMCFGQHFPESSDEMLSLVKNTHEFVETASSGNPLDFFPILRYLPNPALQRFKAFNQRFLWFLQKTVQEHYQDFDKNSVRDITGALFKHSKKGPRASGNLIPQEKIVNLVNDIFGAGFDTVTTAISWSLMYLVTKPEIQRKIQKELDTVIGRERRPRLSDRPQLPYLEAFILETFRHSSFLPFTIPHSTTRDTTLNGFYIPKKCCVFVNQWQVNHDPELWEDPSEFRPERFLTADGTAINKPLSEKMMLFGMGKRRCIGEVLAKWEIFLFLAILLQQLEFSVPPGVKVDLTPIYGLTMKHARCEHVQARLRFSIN

[13] = target: Cytochrome P450 2C9 (Homo sapiens, UniProt P11712); test: Inhibition of human CYP2C9; format: ADME
Sequence of Cytochrome P450 2C9 (P11712 whole entry): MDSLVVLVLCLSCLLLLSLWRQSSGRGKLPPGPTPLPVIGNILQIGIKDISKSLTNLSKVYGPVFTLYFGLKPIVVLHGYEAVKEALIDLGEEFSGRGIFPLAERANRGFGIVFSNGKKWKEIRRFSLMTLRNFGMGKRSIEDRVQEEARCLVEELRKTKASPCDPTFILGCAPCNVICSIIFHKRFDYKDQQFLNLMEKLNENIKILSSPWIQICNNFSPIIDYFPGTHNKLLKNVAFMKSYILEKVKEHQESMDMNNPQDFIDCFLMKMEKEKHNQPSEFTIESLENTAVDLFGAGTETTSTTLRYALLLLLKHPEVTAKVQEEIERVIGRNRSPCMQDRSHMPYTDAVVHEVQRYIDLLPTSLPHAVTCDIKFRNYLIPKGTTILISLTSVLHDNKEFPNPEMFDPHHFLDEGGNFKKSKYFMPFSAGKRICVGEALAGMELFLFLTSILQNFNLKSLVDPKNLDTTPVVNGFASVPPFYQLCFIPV

[14] = target: Cytochrome P450 2C19 (Homo sapiens, UniProt P33261); test: Inhibition of human CYP2C19; format: ADME
Sequence of Cytochrome P450 2C19 (P33261 whole entry): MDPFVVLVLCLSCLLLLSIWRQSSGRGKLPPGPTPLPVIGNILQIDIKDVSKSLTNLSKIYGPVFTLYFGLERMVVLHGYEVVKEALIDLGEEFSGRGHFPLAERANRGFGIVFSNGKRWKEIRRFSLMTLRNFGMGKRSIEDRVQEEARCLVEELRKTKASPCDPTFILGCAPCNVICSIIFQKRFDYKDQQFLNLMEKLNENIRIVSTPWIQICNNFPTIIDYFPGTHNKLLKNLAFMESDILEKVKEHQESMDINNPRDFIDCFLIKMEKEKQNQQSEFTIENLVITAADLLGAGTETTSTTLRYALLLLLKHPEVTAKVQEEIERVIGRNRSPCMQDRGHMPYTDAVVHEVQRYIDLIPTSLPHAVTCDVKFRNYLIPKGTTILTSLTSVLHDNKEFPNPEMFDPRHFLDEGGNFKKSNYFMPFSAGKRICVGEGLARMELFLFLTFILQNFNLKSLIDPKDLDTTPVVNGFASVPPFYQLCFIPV

[15] = target: Cytochrome P450 2D6 (Homo sapiens, UniProt P10635); test: Inhibition of human CYP2D6; format: ADME
Sequence of Cytochrome P450 2D6 (P10635 whole entry): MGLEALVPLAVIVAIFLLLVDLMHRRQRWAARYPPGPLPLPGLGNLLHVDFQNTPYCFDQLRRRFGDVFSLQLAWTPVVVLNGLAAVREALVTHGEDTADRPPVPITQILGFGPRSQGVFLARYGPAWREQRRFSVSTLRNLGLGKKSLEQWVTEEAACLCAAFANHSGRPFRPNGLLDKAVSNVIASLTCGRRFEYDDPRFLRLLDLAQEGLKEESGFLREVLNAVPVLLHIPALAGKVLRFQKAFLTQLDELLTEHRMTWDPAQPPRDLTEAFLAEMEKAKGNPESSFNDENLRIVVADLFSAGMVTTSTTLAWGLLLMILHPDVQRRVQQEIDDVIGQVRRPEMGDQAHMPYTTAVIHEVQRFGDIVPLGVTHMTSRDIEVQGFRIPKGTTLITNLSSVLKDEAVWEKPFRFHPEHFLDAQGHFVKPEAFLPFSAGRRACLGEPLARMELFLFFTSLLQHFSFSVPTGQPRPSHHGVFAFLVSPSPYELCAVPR

[16] = target: Voltage-gated inwardly rectifying potassium channel KCNH2 (Homo sapiens, UniProt Q12809); test: Binding affinity to human ERG
Sequence of Voltage-gated inwardly rectifying potassium channel KCNH2 (Q12809 whole entry): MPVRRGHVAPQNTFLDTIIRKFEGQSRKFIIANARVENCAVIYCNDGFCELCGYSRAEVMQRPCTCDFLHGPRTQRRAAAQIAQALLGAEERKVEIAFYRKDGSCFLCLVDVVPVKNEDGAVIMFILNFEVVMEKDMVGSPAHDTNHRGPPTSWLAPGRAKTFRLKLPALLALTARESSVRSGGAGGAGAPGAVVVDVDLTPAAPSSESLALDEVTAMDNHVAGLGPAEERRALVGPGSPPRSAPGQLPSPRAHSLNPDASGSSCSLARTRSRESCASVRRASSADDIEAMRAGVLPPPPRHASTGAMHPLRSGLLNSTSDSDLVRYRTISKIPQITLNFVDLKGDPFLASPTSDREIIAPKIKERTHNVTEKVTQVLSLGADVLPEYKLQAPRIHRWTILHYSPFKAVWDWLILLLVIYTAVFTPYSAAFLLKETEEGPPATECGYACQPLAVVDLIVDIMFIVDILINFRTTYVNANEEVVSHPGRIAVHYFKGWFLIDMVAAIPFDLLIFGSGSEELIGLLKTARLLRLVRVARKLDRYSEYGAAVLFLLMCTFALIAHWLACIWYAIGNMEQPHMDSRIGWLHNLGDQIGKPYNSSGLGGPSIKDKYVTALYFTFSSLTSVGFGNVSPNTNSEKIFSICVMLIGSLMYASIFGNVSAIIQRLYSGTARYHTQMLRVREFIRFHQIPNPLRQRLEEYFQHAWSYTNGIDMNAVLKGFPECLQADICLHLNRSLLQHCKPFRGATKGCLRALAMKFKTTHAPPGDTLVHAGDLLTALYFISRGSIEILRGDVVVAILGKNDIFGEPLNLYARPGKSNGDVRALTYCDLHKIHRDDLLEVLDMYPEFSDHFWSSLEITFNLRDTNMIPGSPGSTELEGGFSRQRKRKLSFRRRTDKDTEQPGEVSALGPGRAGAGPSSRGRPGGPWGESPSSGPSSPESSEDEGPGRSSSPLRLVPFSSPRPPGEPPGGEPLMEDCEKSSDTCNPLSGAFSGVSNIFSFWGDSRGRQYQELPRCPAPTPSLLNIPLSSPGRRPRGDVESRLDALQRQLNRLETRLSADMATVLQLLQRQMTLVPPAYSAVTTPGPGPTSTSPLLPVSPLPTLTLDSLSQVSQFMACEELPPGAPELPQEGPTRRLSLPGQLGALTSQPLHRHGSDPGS

[17] = target: T2, Cytochrome P450 3A4; test: Inhibition of human CYP3A4 expressed in Escherichia coli using 7BQ substrate by time dependent inhibition assay; format: ADME
[18] = Aqueous solubility of the compound; format: physicochemical; conditions: aqueous medium
[19] = Half life in rabbit gastric antrum native tissue at 0.3 uM; format: ADME, tissue-based, Oryctolagus cuniculus, Stomach
[20] = Cmax in Sprague-Dawley rat at 5 mg/kg, po; format: ADME, organism-based; design: dose 5 mg/kg, route oral; conditions: in vivo
Method in brief: (§3)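 Male Sprague-Dawley rats (n = 3), HCl salt suspended in 1% w/v methylcellulose at 1 mg free base/mL, oral gavage 5 mL/kg for 5 mg free base/kg; serial blood up to 12 h (8 h in a second study); diluted blood analysed by LC/MS/MS, LLQ 5 ng/mL.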

[21] = Tmax in Sprague-Dawley rat at 5 mg/kg, po; format: ADME, organism-based; design: dose 5 mg/kg, route oral; conditions: in vivo; method in brief: as §3
[22] = tested on: Rattus norvegicus; test: AUC (0 to t) in Sprague-Dawley rat at 5 mg/kg, po; format: ADME, organism-based, Plasma; design: dose 5 mg/kg, route oral; conditions: in vivo; method in brief: as §3
[23] = Oral bioavailability in Sprague-Dawley rat; format: ADME, organism-based; conditions: in vivo
Method in brief: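 Male Sprague-Dawley rats (n = 3), two study days 2 days apart: 1 h IV infusion of 1 mg free base/kg in 0.9% saline (0.2 mg/mL, 5 mL/kg/h), then oral gavage 5 mg free base/kg in 1% methylcellulose; serial blood up to 12 h; LC/MS/MS, LLQ 5 ng/mL.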

[24] = Oral bioavailability in Beagle dog; format: ADME, organism-based, Canis lupus familiaris; conditions: in vivo
Method in brief: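 Three dogs, two study days 7 days apart: 1 h IV infusion of 2 mg free base/kg in 0.9% saline (0.4 mg/mL, 5 mL/kg/h), then same dogs oral gavage 5 mg free base/kg in 1% methylcellulose (1 mg/mL, 5 mL/kg); serial blood up to 30 h; LC/MS/MS, LLQ 5 ng/mL.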

[25] = target: Growth hormone secretagogue receptor type 1 (Homo sapiens, UniProt Q92847); test: Agonist activity at human Ghrelin receptor; format: functional
Sequence of Growth hormone secretagogue receptor type 1 (Q92847 whole entry): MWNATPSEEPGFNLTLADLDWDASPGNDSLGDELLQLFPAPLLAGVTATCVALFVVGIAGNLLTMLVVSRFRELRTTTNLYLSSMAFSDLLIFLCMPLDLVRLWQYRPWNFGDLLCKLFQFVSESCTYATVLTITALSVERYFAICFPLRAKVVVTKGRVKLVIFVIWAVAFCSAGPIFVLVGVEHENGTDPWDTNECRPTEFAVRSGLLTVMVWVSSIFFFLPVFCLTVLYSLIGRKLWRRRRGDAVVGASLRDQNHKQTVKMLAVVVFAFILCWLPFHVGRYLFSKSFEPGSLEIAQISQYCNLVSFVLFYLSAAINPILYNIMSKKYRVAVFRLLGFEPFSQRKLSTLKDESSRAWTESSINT

[26] = Protein binding in human plasma; format: ADME, cell-free; conditions: read-out: PPB (converted)
[27] = Protein binding in rat plasma; format: ADME, cell-free; conditions: read-out: PPB (converted)

T1 sequence (O43193 whole entry): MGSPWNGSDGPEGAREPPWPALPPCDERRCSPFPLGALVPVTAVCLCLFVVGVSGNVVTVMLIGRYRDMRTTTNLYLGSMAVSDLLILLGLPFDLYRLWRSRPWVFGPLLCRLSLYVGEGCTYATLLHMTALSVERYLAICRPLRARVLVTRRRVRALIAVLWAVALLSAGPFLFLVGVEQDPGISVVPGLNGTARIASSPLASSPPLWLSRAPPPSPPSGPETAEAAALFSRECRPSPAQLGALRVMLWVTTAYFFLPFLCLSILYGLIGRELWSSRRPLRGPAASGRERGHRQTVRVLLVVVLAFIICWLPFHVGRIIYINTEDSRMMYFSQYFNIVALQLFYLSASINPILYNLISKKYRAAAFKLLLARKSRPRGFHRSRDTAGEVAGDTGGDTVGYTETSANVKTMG

C[C@H]1CN(Cc2ccc(CC(=O)N3CCC(Nc4cccc(F)c4)CC3)cc2)CCN1
Intrinsic activity [1]: 0.9

CC[C@H]1OC(=O)[C@H](C)[C@@H](O[C@H]2C[C@@](C)(OC)[C@@H](O)[C@H](C)O2)[C@H](C)[C@@H](O[C@@H]2O[C@H](C)C[C@H](N(C)C)[C@H]2O)[C@](C)(O)C[C@@H](C)C(=O)[C@H](C)[C@@H](O)[C@]1(C)O [ERYTHROMYCIN]
Intrinsic activity [1]: 1.3
Activity [2]: 490%
Activity [3]: 189%
Activity [4]: 69%
Activity [5]: 14%
half-life at 3 µM [6]: 24 min
IC50 [7]: 1900 nM
IC50 [8]: 190 nM

C[C@H]1CN(Cc2ccc(CC(=O)N3CCC(Nc4ccc(F)cc4)CC3)cc2)CCN1
Intrinsic activity [1]: 0.8
EC50 [9]: 10 nM

C[C@@H]1CN(Cc2ccc(C(C)(C)C(=O)N3CCC(Nc4ccc(F)cc4)CC3)cc2)C[C@H](C)N1
Intrinsic activity [1]: 0.7
IC50 [10]: 4700 nM
Activity [11]: 6.1
EC50 [9]: 31.6 nM

C[C@@H]1CN(Cc2ccc(-c3cccnc3C(=O)N3CCC(Nc4ccc(F)cc4)CC3)cc2)C[C@H](C)N1
Activity [2]: 343%
EC50 [9]: 3.98 nM
IC50 [7]: 20000 nM
IC50 [8]: 1400 nM
IC50 [12]: > 23000 nM
IC50 [13]: > 23000 nM
IC50 [14]: > 23000 nM
IC50 [15]: > 23000 nM
IC50 [16]: > 31600 nM

C[C@@H]1CN(Cc2ccc(CC(=O)N3CCC(Nc4ccc(F)cc4)CC3)cc2)C[C@H](C)N1
Intrinsic activity [1]: 0.9
IC50 [10]: 41000 nM
IC50 [17]: 59000 nM
Activity [11]: 2.7
EC50 [9]: 39.8 nM

C[C@H]1CN(Cc2ccc(CCC(=O)N3CCC(Nc4ccc(F)cc4)CC3)cc2)CCN1
Intrinsic activity [1]: 1.2
EC50 [9]: 63.1 nM

C[C@H]1CN(Cc2ccc(CC(=O)N3CCC(Nc4cccc(F)c4)CC3)cc2)CCN1.Cl
solubility [18]: > 1 µg/mL

CCCC[C@H](NC(=O)[C@H](CCCNC(=N)N)NC(=O)[C@H](CCC(N)=O)NC(=O)[C@H](CC(C)C)NC(=O)[C@H](CCC(=O)O)NC(=O)CNC(=O)[C@H](Cc1ccc(O)cc1)NC(=O)[C@@H](NC(=O)[C@H](Cc1ccccc1)NC(=O)[C@@H](NC(=O)[C@@H]1CCCN1C(=O)[C@@H](NC(=O)[C@@H](N)Cc1ccccc1)C(C)C)[C@@H](C)CC)[C@@H](C)O)C(=O)N[C@@H](CCC(N)=O)C(=O)N[C@@H](CCC(=O)O)C(=O)N[C@@H](CCCCN)C(=O)N[C@@H](CCC(=O)O)C(=O)N[C@@H](CCCNC(=N)N)C(=O)N[C@@H](CC(N)=O)C(=O)N[C@@H](CCCCN)C(=O)NCC(=O)N[C@@H](CCC(N)=O)C(=O)O
Activity [4]: 740%
Activity [5]: 721%
half-life at 0.3 µM [19]: 11.4 min

C[C@@H]1CN(Cc2ccc(-c3cccnc3C(=O)N3CCC(Nc4ccc(F)cc4)CC3)cc2)C[C@H](C)N1.Cl
solubility [18]: ≥ 1 µg/mL

C[C@H]1CN(Cc2ccc(CCC(=O)N3CCC(Nc4cccc(F)c4)CC3)cc2)CCN1
Intrinsic activity [1]: 1
IC50 [10]: 10000 nM
IC50 [17]: 18000 nM
Activity [11]: 3.2
EC50 [9]: 25.1 nM

C[C@H]1CN(Cc2ccc(CC(=O)N3CCC(Nc4cccc(F)c4)CC3)cc2)CCN1 [CAMICINAL]
Activity [11]: 1.4
Activity [2]: 248%
Activity [3]: 108%
Activity [4]: 53%
Cmax [20]: 400 nM
Tmax [21]: 120 min
AUC [22]: 12 kg·min/L
half-life at 3 µM [6]: 46.9 min
EC50 [9]: 12.6 nM
bioavailability [23]: 48%
bioavailability [24]: 51%
IC50 [12]: > 100000 nM
IC50 [13]: > 100000 nM
IC50 [14]: > 100000 nM
IC50 [15]: 34000 nM
EC50 [25]: > 1000 nM
IC50 [16]: 15800 nM
fraction unbound [26]: 0.17
fraction unbound [27]: 0.37

CC[C@H](C)[C@H](NC(=O)[C@@H]1CCCN1C(=O)[C@@H](NC(=O)[C@@H](N)Cc1ccccc1)C(C)C)C(=O)N[C@@H](Cc1ccccc1)C(=O)N[C@H](C(=O)N[C@@H](Cc1ccc(O)cc1)C(=O)NCC(=O)N[C@@H](CCC(=O)O)C(=O)N[C@@H](CC(C)C)C(=O)N[C@@H](CCC(N)=O)C(=O)N[C@@H](CCCNC(=N)N)C(=O)N[C@@H](CCSC)C(=O)N[C@@H](CCC(N)=O)C(=O)N[C@@H](CCC(=O)O)C(=O)N[C@@H](CCCCN)C(=O)N[C@@H](CCC(=O)O)C(=O)N[C@@H](CCCNC(=N)N)C(=O)N[C@@H](CC(N)=O)C(=O)N[C@@H](CCCCN)C(=O)NCC(=O)N[C@@H](CCC(N)=O)C(=O)O)[C@@H](C)O
Intrinsic activity [1]: 1
EC50 [9]: 0.0398 nM

C[C@H]1CN(Cc2ccc(CC(=O)N3CCC(Nc4cccc(C#N)c4)CC3)cc2)CCN1
Intrinsic activity [1]: 1.1
IC50 [10]: 36000 nM
IC50 [17]: 58000 nM
Activity [11]: 2
Activity [3]: 462%
Activity [4]: 218%
Activity [5]: 98%
Cmax [20]: 200 nM
Tmax [21]: 240 min
AUC [22]: 2.8 kg·min/L
EC50 [9]: 3.98 nM

C[C@@H]1CN(Cc2ccc(CCC(=O)N3CCC(Nc4ccc(F)cc4)CC3)cc2)C[C@H](C)N1
Intrinsic activity [1]: 0.9
EC50 [9]: 50.1 nM

C[C@@H]1CN(Cc2ccc(CC(=O)N3CCC(Nc4cccc(F)c4)CC3)cc2)CCN1
Intrinsic activity [1]: 0.7
EC50 [9]: 20 nM

CC(C(=O)N1CCC(Nc2ccc(F)cc2)CC1)c1ccc(CN2C[C@@H](C)N[C@@H](C)C2)cc1 (stereo partly specified)
Intrinsic activity [1]: 1.1
IC50 [10]: 8700 nM
Activity [11]: 7.6
EC50 [9]: 31.6 nM
